The results in this text go back to ChEMBL document CHEMBL1137834, “Synthesis of cinnamic acid derivatives and their inhibitory effects on LDL-oxidation, acyl-CoA:cholesterol acyltransferase-1 and -2 activity, and decrease of HDL-particle size” (Bioorg Med Chem Lett, 2004).

SMILES strings stand for the structures. Some results are limits rather than exact numbers.

The species named for experiment [1] is Homo sapiens. Put plainly: Antioxidant activity against copper mediated low-density lipoproteins (LDL) oxidation. Format: functional. In a few lines: (§1)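 Test compounds at final 1 µg/mL. Oxidation read as TBARS, expressed as nmol MDA/mg LDL and % inhibition against LDL + CuSO4 alone. Electromobility was also compared on 0.7% agarose gel.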
For experiment [2], the target named is T1, Sterol O-acyltransferase 2 (Homo sapiens, UniProt O75908).
T1 sequence (O75908 whole entry): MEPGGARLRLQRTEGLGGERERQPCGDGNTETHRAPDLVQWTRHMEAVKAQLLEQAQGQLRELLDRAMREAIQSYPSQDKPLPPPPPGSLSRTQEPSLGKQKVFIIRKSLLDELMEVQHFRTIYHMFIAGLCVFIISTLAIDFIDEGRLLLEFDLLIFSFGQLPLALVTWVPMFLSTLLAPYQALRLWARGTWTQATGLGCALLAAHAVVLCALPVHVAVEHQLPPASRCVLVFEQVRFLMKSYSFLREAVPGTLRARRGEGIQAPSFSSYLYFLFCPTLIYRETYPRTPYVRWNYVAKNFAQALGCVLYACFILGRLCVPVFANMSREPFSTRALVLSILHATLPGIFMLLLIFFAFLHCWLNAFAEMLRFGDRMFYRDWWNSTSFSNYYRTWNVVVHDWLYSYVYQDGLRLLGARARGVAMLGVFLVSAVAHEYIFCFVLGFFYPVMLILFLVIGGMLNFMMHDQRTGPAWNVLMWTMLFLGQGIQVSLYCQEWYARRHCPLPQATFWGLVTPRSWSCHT
Briefly: Inhibitory activity against human Acyl-CoA:cholesterol acyltransferase-2.

The species named for experiment [3] is Homo sapiens. Put plainly: Antioxidant activity was determined by measuring the produced thiobarbituric acid reactive substance. Format: functional. An outline of the steps:
as §1

The target in experiment [4] is T2, Sterol O-acyltransferase 2 (Homo sapiens) (UniProt O75908).
T2 sequence (whole entry): T1 sequence (O75908 whole entry)
Briefly: Inhibitory activity against human Acyl-CoA:cholesterol acyltransferase-2 at 30 ug/mL.

For a further experiment, the species on record is Oryctolagus cuniculus. Briefly: Compound inhibited the rHDL-particle rearrangement under presence of LDL at 37 degree C. The experiment is classed as functional. An outline of the steps: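 rHDL particles (98 Å, 2 mg/mL preparation) were incubated at 37 °C for 24 h with human LDL (4 mg/mL preparation) and compound. Products were run on native 8–25% polyacrylamide gradient gel and stained with Coomassie to compare particle size.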

As to `O=C(CCc1ccc(O)c(O)c1)N[C@@H](CC(=O)OCc1ccccc1)C(=O)OCc1ccccc1`, the results for the 50% inhibitory concentration (IC50) (in the experiment filed under Homo sapiens [1]; in experiment [2]) were 3 µM and 81 µM, respectively. The Activity in the experiment listed under Homo sapiens [3] is reported as 32.1 nmol of MDA/mg of LDL. In addition, the inhibition (commonly how much of the control response was suppressed) in experiment [4] was above 70%.

For `CC(C)(Sc1cc(C(C)(C)C)c(O)c(C(C)(C)C)c1)Sc1cc(C(C)(C)C)c(O)c(C(C)(C)C)c1` [PROBUCOL], in the experiment listed under Homo sapiens [3], the Activity is given as 263.1 nmol of MDA/mg of LDL.

`COC(=O)[C@H](C)NC(=O)/C=C/c1ccc(O)c(O)c1`: the Activity in the experiment filed under Homo sapiens [3] is 91.5 nmol of MDA/mg of LDL. Besides, the inhibition in experiment [4] worked out at 0%.

Regarding `COC(=O)[C@H](Cc1ccccc1)NC(=O)/C=C/c1ccc(O)cc1`, the half-inhibitory concentration (IC50) (commonly the concentration that gives 50% inhibition) in the experiment filed under Homo sapiens [1] was 52 µM. Also, the Activity in the experiment listed under Homo sapiens [3] is given as 269 nmol of MDA/mg of LDL. The Inhibition in the experiment listed under Oryctolagus cuniculus amounted to 307 µM. The inhibition in experiment [4] was above 70%.
